ChEMBL document CHEMBL3102739, “Synthesis and antiproliferative activity of conformationally restricted 1,2,3-triazole analogues of combretastatins in the sea urchin embryo model and against human cancer cell lines” (Bioorg Med Chem, 2014)

How the values were obtained:
T47D = assay: Growth inhibition of human T47D cells after 48 hrs by SRB assay; assay type: functional
MDA-MB-468 = assay: Growth inhibition of human MDA-MB-468 cells after 48 hrs by SRB assay; assay type: functional; details: MDA-MB-468, 48 h
[1] = Growth inhibition of human Hs578T cells after 48 hrs by SRB assay; assay type: functional; details: Hs-578T
BT-549 = assay: Growth inhibition of human BT549 cells after 48 hrs by SRB assay; assay type: functional; details: BT-549, 48 h
MDA-MB-231 = assay: Growth inhibition of human MDA-MB-231 cells after 48 hrs by SRB assay; assay type: functional; details: MDA-MB-231, 48 h
DU-145 = assay: Growth inhibition of human DU145 cells after 48 hrs by SRB assay; assay type: functional; details: DU-145, 48 h
[2] = Growth inhibition of human UO31 cells after 48 hrs by SRB assay; assay type: functional; details: UO-31, 48 h
TK-10 = assay: Growth inhibition of human TK10 cells after 48 hrs by SRB assay; assay type: functional; details: TK-10, 48 h
[3] = Growth inhibition of human RXF393 cells after 48 hrs by SRB assay; assay type: functional; details: RXF 393, 48 h
SN12C = assay: Growth inhibition of human SN12C cells after 48 hrs by SRB assay; assay type: functional
ACHN = assay: Growth inhibition of human ACHN cells after 48 hrs by SRB assay; assay type: functional
CAKI-1 = assay: Growth inhibition of human CAKI-1 cells after 48 hrs by SRB assay; assay type: functional; details: CAKI-1, 48 h
786-0 = assay: Growth inhibition of human 786-0 cells after 48 hrs by SRB assay; assay type: functional; details: 786-0, 48 h
A498 = assay: Growth inhibition of human A498 cells after 48 hrs by SRB assay; assay type: functional; details: A498, 48 h
SK-OV-3 = assay: Growth inhibition of human SKOV3 cells after 48 hrs by SRB assay; assay type: functional; details: SK-OV-3, 48 h
[4] = Growth inhibition of human NCI-ADR-RES cells after 48 hrs by SRB assay; assay type: functional
[5] = Growth inhibition of human OVCAR4 cells after 48 hrs by SRB assay; assay type: functional; details: OVCAR-4, 48 h
OVCAR-3 = assay: Growth inhibition of human OVCAR3 cells after 48 hrs by SRB assay; assay type: functional; details: OVCAR-3, 48 h
UACC-62 = assay: Growth inhibition of human UACC62 cells after 48 hrs by SRB assay; assay type: functional; details: UACC-62, 48 h
SK-MEL-5 = assay: Growth inhibition of human SK-MEL-5 cells after 48 hrs by SRB assay; assay type: functional; details: SK-MEL-5, 48 h
SK-MEL-2 = assay: Growth inhibition of human SK-MEL-2 cells after 48 hrs by SRB assay; assay type: functional; details: SK-MEL-2, 48 h
MDA-MB-435 = assay: Growth inhibition of human MDA-MB-435 cells after 48 hrs by SRB assay; assay type: functional; details: MDA-MB-435, 48 h
M14 = assay: Growth inhibition of human M14 cells after 48 hrs by SRB assay; assay type: functional; details: M14, 48 h
LOX IMVI = assay: Growth inhibition of human LOXIMVI cells after 48 hrs by SRB assay; assay type: functional
SNB-75 = assay: Growth inhibition of human SNB75 cells after 48 hrs by SRB assay; assay type: functional; details: SNB-75, 48 h
[6] = Growth inhibition of human SF539 cells after 48 hrs by SRB assay; assay type: functional; details: SF-539, 48 h
SF-295 = assay: Growth inhibition of human SF295 cells after 48 hrs by SRB assay; assay type: functional; details: SF-295, 48 h
SW-620 = assay: Growth inhibition of human SW620 cells after 48 hrs by SRB assay; assay type: functional; details: SW-620, 48 h
KM12 = assay: Growth inhibition of human KM12 cells after 48 hrs by SRB assay; assay type: functional; details: KM12, 48 h
HT-29 = assay: Growth inhibition of human HT-29 cells after 48 hrs by SRB assay; assay type: functional; details: HT-29, 48 h
HCT-15 = assay: Growth inhibition of human HCT15 cells after 48 hrs by SRB assay; assay type: functional; details: HCT-15, 48 h
[7] = Growth inhibition of human HCC2998 cells after 48 hrs by SRB assay; assay type: functional; details: HCC 2998, 48 h
HCT-116 = assay: Growth inhibition of human HCT116 cells after 48 hrs by SRB assay; assay type: functional; details: HCT-116, 48 h
COLO 205 = assay: Growth inhibition of human COLO205 cells after 48 hrs by SRB assay; assay type: functional; details: COLO 205, 48 h
NCI-H522 = assay: Growth inhibition of human NCI-H522 cells after 48 hrs by SRB assay; assay type: functional; details: NCI-H522, 48 h
NCI-H460 = assay: Growth inhibition of human NCI-H460 cells after 48 hrs by SRB assay; assay type: functional; details: NCI-H460, 48 h
NCI-H226 = assay: Growth inhibition of human NCI-H226 cells after 48 hrs by SRB assay; assay type: functional; details: NCI-H226, 48 h
[8] = Growth inhibition of human HOP92 cells after 48 hrs by SRB assay; assay type: functional; details: HOP-92, 48 h
[9] = Growth inhibition of human EKVX cells after 48 hrs by SRB assay; assay type: functional
HOP-62 = assay: Growth inhibition of human HOP62 cells after 48 hrs by SRB assay; assay type: functional; details: HOP-62, 48 h
A549 = assay: Growth inhibition of human A549 cells after 48 hrs by SRB assay; assay type: functional; details: A549, 48 h
RPMI-8226 = assay: Growth inhibition of human RPMI8226 cells after 48 hrs by SRB assay; assay type: functional; details: RPMI-8226, 48 h
MOLT-4 = assay: Growth inhibition of human MOLT4 cells after 48 hrs by SRB assay; assay type: functional; details: MOLT-4, 48 h
K562 = assay: Growth inhibition of human K562 cells after 48 hrs by SRB assay; assay type: functional; details: K562, 48 h
CCRF-CEM = assay: Growth inhibition of human CCRF-CEM cells after 48 hrs by SRB assay; assay type: functional
HL-60(TB) = assay: Growth inhibition of human HL-60(TB) cells after 48 hrs by SRB assay; assay type: functional; details: HL-60, 48 h
Paracentrotus lividus [10] = assay: Antimitotic activity against sea urchin embryo free-swimming blastula model assessed as embryo spinning compound treated at 8 to 10 hrs post-fertilization measured after 0.25 to 20 hrs; assay type: functional, Blastula stage
Paracentrotus lividus [11] = assay: Antimitotic activity against sea urchin embryo model assessed as cleavage arrest of fertilized egg compound treated at 8 to 20 mins post-fertilization and 45 to 55 mins prior to first mitotic cycle completion measured 2.5 to 5.5 hrs post-fertilization; assay type: functional
In short: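 Fertilized eggs are exposed 8–20 min after fertilization to 2-fold decreasing concentrations. Stocks are 10 mM in DMSO, then diluted 10-fold in 95% EtOH; final DMSO is at most 0.05% and EtOH at most 1%. Embryos are kept as a monolayer, up to 2000 embryos/mL, in filtered seawater at room temperature. The value is the threshold concentration giving cleavage alteration, embryo death before hatching or full mitotic arrest. Duplicates were run.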

COc1ccc(-c2nn[nH]c2-c2cc(OC)c3c(c2OC)OCO3)cc1
GI50 (T47D): 0.716 µM | GI50 (MDA-MB-468): 0.218 µM | GI50 [1]: 1.35 µM | GI50 (BT-549): 0.345 µM | GI50 (MDA-MB-231): 1.13 µM | GI50 (DU-145): 1.42 µM | GI50 [2]: 2.96 µM | GI50 (TK-10): 6.37 µM | GI50 [3]: 0.657 µM | GI50 (SN12C): 4.67 µM | GI50 (ACHN): 6.79 µM | GI50 (CAKI-1): 0.762 µM | GI50 (786-0): 1.4 µM | GI50 (A498): 0.353 µM | GI50 (SK-OV-3): 0.854 µM | GI50 [4]: 0.296 µM | GI50 [5]: 4.68 µM | GI50 (OVCAR-3): 0.363 µM | GI50 (UACC-62): 0.42 µM | GI50 (SK-MEL-5): 0.343 µM | GI50 (SK-MEL-2): 0.326 µM | GI50 (MDA-MB-435): 0.193 µM | GI50 (M14): 0.341 µM | GI50 (LOX IMVI): 0.547 µM | GI50 (SNB-75): 0.437 µM | GI50 [6]: 0.909 µM | GI50 (SF-295): 0.356 µM | GI50 (SW-620): 0.385 µM | GI50 (KM12): 0.412 µM | GI50 (HT-29): 0.376 µM | GI50 (HCT-15): 0.454 µM | GI50 [7]: 1.11 µM | GI50 (HCT-116): 0.353 µM | GI50 (COLO 205): 0.884 µM | GI50 (NCI-H522): 0.301 µM | GI50 (NCI-H460): 0.409 µM | GI50 (NCI-H226): 15.2 µM | GI50 [8]: 0.5 µM | GI50 [9]: 2.79 µM | GI50 (HOP-62): 0.899 µM | GI50 (A549): 0.532 µM | GI50 (RPMI-8226): 0.816 µM | GI50 (MOLT-4): 0.529 µM | GI50 (K562): 0.493 µM | GI50 (CCRF-CEM): 0.684 µM | GI50 (HL-60(TB)): 0.307 µM | EC (Paracentrotus lividus [10]): >5 µM | EC (Paracentrotus lividus [11]): >4 µM

COc1ccc(-c2nn[nH]c2-c2cc(OC)c(OC)c(OC)c2)cc1
GI50 (T47D): 2.66 µM | GI50 (MDA-MB-468): < 0.01 µM | GI50 [1]: < 0.01 µM | GI50 (BT-549): < 0.01 µM | GI50 (MDA-MB-231): < 0.01 µM | GI50 (DU-145): < 0.01 µM | GI50 [2]: 1.21 µM | GI50 (TK-10): < 0.01 µM | GI50 [3]: < 0.01 µM | GI50 (SN12C): < 0.01 µM | GI50 (ACHN): 0.015 µM | GI50 (CAKI-1): < 0.01 µM | GI50 (786-0): < 0.01 µM | GI50 (A498): < 0.01 µM | GI50 (SK-OV-3): < 0.01 µM | GI50 [4]: < 0.01 µM | GI50 [5]: < 0.01 µM | GI50 (OVCAR-3): < 0.01 µM | GI50 (UACC-62): < 0.01 µM | GI50 (SK-MEL-5): < 0.01 µM | GI50 (SK-MEL-2): < 0.01 µM | GI50 (MDA-MB-435): < 0.01 µM | GI50 (M14): < 0.01 µM | GI50 (LOX IMVI): < 0.01 µM | GI50 (SNB-75): < 0.01 µM | GI50 [6]: < 0.01 µM | GI50 (SF-295): < 0.01 µM | GI50 (SW-620): < 0.01 µM | GI50 (KM12): < 0.01 µM | GI50 (HT-29): < 0.01 µM | GI50 (HCT-15): < 0.01 µM | GI50 [7]: < 0.01 µM | GI50 (HCT-116): < 0.01 µM | GI50 (COLO 205): 0.033 µM | GI50 (NCI-H522): < 0.01 µM | GI50 (NCI-H460): < 0.01 µM | GI50 (NCI-H226): 0.051 µM | GI50 [8]: < 0.01 µM | GI50 [9]: < 0.01 µM | GI50 (HOP-62): < 0.01 µM | GI50 (A549): < 0.01 µM | GI50 (RPMI-8226): < 0.01 µM | GI50 (MOLT-4): 0.012 µM | GI50 (K562): < 0.01 µM | GI50 (CCRF-CEM): < 0.01 µM | GI50 (HL-60(TB)): < 0.01 µM | EC (Paracentrotus lividus [10]): 0.1 µM | EC (Paracentrotus lividus [11]): 0.02 µM
